In ChEMBL document CHEMBL2417539, “1-substituted (Dibenzo[b,d]thiophen-4-yl)-2-morpholino-4H-chromen-4-ones endowed with dual DNA-PK/PI3-K inhibitory activity” (J Med Chem, 2013):
pEC50, pIC50: −log10 of the molar value.

How the values were obtained:
[1] = Fraction unbound in human Plasma; assay type: ADME, cell-free
[2] = molecular target: T1, DNA-dependent protein kinase catalytic subunit (Homo sapiens, UniProt P78527); experiment: Inhibition of DNA-PK autophosphorylation at S2056 in human HeLa cells; assay type: cell-based
T1 sequence (P78527 whole entry): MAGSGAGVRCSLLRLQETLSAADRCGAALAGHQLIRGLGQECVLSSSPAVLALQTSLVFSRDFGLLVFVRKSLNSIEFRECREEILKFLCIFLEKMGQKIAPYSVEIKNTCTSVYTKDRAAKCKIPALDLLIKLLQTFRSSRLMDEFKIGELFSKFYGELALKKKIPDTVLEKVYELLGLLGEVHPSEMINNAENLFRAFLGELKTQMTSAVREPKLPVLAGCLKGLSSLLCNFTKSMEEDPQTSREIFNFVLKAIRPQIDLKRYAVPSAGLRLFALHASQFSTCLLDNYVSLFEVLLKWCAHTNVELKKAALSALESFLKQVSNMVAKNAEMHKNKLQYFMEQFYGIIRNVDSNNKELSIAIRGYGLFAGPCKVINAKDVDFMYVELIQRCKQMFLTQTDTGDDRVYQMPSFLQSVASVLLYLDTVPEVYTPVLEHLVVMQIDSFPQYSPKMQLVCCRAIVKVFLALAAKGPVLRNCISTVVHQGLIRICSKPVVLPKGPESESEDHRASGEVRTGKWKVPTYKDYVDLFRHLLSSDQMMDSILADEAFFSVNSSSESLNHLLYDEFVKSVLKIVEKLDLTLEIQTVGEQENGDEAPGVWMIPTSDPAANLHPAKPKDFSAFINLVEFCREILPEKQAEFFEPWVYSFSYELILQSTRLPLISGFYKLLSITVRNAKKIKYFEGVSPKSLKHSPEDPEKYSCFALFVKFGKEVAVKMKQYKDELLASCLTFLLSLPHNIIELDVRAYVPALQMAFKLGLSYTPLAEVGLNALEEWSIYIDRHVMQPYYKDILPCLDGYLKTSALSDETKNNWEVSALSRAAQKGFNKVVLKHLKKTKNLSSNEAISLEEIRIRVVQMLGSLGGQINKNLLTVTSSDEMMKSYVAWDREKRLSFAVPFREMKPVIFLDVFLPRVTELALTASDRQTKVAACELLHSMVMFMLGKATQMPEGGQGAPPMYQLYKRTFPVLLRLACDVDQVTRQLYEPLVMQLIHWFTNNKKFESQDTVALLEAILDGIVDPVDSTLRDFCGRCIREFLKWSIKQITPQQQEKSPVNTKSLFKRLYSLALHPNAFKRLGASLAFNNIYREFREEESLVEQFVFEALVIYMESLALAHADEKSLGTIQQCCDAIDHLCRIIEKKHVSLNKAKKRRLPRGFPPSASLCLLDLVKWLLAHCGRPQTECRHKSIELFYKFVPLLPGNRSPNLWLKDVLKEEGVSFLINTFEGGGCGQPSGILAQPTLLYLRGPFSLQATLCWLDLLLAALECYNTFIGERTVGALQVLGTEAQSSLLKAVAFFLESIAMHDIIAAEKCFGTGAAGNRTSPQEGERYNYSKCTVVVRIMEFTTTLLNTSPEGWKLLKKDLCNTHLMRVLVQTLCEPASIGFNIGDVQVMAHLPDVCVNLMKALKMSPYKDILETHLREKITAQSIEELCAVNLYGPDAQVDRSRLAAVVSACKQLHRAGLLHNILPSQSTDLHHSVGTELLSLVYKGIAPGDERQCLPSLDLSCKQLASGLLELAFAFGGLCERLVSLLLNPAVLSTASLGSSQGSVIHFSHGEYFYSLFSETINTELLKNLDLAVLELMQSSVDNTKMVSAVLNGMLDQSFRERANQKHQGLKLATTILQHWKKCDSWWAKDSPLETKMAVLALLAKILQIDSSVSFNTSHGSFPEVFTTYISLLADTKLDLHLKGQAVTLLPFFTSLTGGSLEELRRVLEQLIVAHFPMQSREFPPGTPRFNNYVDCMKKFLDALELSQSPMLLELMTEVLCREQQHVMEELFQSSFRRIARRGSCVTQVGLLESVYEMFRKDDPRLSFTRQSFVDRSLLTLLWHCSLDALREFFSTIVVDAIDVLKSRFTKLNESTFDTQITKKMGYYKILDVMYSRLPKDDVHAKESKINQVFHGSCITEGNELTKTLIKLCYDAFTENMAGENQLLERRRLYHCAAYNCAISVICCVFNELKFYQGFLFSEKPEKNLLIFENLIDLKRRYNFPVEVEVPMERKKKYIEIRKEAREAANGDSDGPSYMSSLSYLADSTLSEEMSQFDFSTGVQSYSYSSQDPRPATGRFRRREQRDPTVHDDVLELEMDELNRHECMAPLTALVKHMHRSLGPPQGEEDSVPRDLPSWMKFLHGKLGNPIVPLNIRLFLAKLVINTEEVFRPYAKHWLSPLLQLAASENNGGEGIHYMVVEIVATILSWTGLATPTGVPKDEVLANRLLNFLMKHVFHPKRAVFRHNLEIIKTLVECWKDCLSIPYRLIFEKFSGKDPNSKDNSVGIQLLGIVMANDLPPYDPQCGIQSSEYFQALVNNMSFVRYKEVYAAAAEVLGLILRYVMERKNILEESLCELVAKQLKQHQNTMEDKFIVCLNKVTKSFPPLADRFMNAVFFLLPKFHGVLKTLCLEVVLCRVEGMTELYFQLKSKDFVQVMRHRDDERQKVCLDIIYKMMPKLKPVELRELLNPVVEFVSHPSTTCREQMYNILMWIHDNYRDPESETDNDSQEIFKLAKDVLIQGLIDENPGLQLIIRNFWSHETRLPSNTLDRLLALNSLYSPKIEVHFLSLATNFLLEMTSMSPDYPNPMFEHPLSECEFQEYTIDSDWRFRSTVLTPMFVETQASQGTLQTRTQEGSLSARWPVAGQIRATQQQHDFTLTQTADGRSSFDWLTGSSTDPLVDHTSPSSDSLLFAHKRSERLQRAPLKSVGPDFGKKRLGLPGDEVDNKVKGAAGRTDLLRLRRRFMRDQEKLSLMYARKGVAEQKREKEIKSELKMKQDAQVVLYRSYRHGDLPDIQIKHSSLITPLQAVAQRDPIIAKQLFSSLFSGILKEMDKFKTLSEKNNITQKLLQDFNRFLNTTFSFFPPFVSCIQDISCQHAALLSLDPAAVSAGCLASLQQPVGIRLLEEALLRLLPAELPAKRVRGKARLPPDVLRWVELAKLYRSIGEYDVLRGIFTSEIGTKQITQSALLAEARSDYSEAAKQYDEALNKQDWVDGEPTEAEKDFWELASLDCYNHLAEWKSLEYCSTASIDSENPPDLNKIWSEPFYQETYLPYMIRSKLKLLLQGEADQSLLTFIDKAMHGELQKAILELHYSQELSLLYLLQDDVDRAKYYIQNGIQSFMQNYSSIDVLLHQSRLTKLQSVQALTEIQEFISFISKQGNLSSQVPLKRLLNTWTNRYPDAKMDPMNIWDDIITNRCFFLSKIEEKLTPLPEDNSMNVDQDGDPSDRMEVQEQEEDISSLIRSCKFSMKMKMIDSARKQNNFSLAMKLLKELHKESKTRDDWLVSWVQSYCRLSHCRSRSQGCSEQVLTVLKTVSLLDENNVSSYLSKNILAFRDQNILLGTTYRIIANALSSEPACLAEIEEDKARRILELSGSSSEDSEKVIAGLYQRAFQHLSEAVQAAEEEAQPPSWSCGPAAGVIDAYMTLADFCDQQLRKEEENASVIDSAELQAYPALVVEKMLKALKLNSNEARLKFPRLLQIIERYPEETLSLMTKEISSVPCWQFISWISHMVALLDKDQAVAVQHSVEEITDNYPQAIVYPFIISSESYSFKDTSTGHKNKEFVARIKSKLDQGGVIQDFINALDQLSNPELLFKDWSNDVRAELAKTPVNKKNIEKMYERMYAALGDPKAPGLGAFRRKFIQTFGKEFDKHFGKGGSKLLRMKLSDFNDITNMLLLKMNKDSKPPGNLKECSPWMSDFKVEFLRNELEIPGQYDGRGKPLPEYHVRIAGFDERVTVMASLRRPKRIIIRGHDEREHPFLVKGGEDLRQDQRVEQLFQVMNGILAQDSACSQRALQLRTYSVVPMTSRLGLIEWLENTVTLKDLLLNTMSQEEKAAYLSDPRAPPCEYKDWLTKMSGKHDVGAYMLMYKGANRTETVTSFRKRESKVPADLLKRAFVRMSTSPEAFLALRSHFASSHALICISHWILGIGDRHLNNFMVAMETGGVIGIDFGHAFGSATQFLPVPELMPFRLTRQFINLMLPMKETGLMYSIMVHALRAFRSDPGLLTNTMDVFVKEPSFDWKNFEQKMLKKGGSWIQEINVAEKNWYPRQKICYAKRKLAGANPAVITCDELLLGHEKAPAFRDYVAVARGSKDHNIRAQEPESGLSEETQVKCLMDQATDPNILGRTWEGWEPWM

[3] = molecular target: T1, DNA-dependent protein kinase catalytic subunit; experiment: Inhibition of human DNA-PK using GST-tagged p53N66 as substrate after 1 hr by ELISA-based chemiluminiscence assay
HeLa [4] = experiment: Antiproliferative activity against human HeLa cells assessed as cell survival ratio at 0.1 uM treated 1 hr before 2Gy ionizing radiation measured after 6 to 8 days by DMR clonogenic assay; assay type: functional
Method in brief: (§1)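 HeLa cells seeded in 6-well dishes, incubated overnight at 37 °C/5% CO2, pre-treated 1 h with vehicle or inhibitor (0.1 or 0.5 μM), then given 2 Gy X-ray IR and held overnight. Medium then replaced without compound and culture continued 6-8 days. Colonies Giemsa-stained and counted automatically. DMR = % survival (vehicle, 2 Gy) / % survival (compound, 2 Gy).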

HeLa [5] = experiment: Antiproliferative activity against human HeLa cells assessed as cell survival ratio at 0.5 uM treated 1 hr before 2Gy ionizing radiation measured after 6 to 8 days by DMR clonogenic assay; assay type: functional; method in brief: as §1

SMILES	fraction unbound [1]	pEC50 [2]	pIC50 [3]	Ratio (HeLa [4])	Ratio (HeLa [5])
CC(=O)N1CCN(CCOc2ccc(-c3cccc4c(=O)cc(N5CCOCC5)oc34)c3sc4ccccc4c23)CC1	0.0049	6.78	8.70	–	–
O=C(CN1CCCCCC1)Nc1ccc(-c2cccc3c(=O)cc(N4CCOCC4)oc23)c2sc3ccccc3c12	–	–	7.29	1.3	3.9
O=C(CCNCCCN1CCOCC1)Nc1ccc(-c2cccc3c(=O)cc(N4CCOCC4)oc23)c2sc3ccccc3c12	–	–	8.05	0.9	1.4
NCC(=O)Nc1ccc(-c2cccc3c(=O)cc(N4CCOCC4)oc23)c2sc3ccccc3c12	–	–	7.92	2.5	9
CCN1CCN(CCC(=O)Nc2ccc(-c3cccc4c(=O)cc(N5CCOCC5)oc34)c3sc4ccccc4c23)CC1	–	–	7.48	1.4	4.1
O=C(CNCCN1CCCCC1)Nc1ccc(-c2cccc3c(=O)cc(N4CCOCC4)oc23)c2sc3ccccc3c12	–	–	7.21	1.3	9.6
O=C(CCN1CCN(CCO)CC1)Nc1ccc(-c2cccc3c(=O)cc(N4CCOCC4)oc23)c2sc3ccccc3c12	–	–	7.54	1	1.2
CN(C)CC(=O)Nc1ccc(-c2cccc3c(=O)cc(N4CCOCC4)oc23)c2sc3ccccc3c12	–	–	7.74	1	7.4
O=C(CNCCN1CCNC1=O)Nc1ccc(-c2cccc3c(=O)cc(N4CCOCC4)oc23)c2sc3ccccc3c12	–	–	8.15	1.2	1.2
O=C(CCN(CCO)CCO)Nc1ccc(-c2cccc3c(=O)cc(N4CCOCC4)oc23)c2sc3ccccc3c12	–	–	7.59	1	0.8
CN1CCCN(CCOc2ccc(-c3cccc4c(=O)cc(N5CCOCC5)oc34)c3sc4ccccc4c23)CC1	–	–	8.00	1.5	3.6
COc1ccc(CNCCC(=O)Nc2ccc(-c3cccc4c(=O)cc(N5CCOCC5)oc34)c3sc4ccccc4c23)cc1	–	–	8.05	1.7	7.2
COCCN(CCOC)CC(=O)Nc1ccc(-c2cccc3c(=O)cc(N4CCOCC4)oc23)c2sc3ccccc3c12	–	–	7.74	1.5	7.9
C[C@@H]1CN(CCOc2ccc(-c3cccc4c(=O)cc(N5CCOCC5)oc34)c3sc4ccccc4c23)C[C@H](C)O1	–	–	8.00	1.1	3.2
NCCNCCC(=O)Nc1ccc(-c2cccc3c(=O)cc(N4CCOCC4)oc23)c2sc3ccccc3c12	–	–	7.66	1.2	1.4
CC(C)NCC(=O)CN1CCN(CC(=O)Nc2ccc(-c3cccc4c(=O)cc(N5CCOCC5)oc34)c3sc4ccccc4c23)CC1	–	–	8.22	2	8.8
CN1CCN(C(=O)COc2ccc(-c3cccc4c(=O)cc(N5CCOCC5)oc34)c3sc4ccccc4c23)CC1	–	–	7.54	1.1	1.8
COCCNCC(=O)Nc1ccc(-c2cccc3c(=O)cc(N4CCOCC4)oc23)c2sc3ccccc3c12	–	–	8.15	1.2	5.9
O=c1cc(N2CCOCC2)oc2c(-c3ccc(OCCN4CCOCC4)c4c3sc3ccccc34)cccc12	–	–	8.10	1.5	6.4
O=C(CN(CCO)CCO)Nc1ccc(-c2cccc3c(=O)cc(N4CCOCC4)oc23)c2sc3ccccc3c12	–	–	8.22	1.1	1.9

SMILES	fraction unbound [1]	pEC50 [2]	pIC50 [3]	Ratio (HeLa [4])	Ratio (HeLa [5])
O=C(CNCc1ccncc1)Nc1ccc(-c2cccc3c(=O)cc(N4CCOCC4)oc23)c2sc3ccccc3c12	–	–	8.10	1.4	5.5
COC(=O)[C@H](CO)NC(=O)COc1ccc(-c2cccc3c(=O)cc(N4CCOCC4)oc23)c2sc3ccccc3c12	–	–	8.22	1.5	6.1
O=C(CCN1CCN(c2ccccn2)CC1)Nc1ccc(-c2cccc3c(=O)cc(N4CCOCC4)oc23)c2sc3ccccc3c12	–	–	7.62	1.5	4.4
COCCN1CCN(CC(=O)Nc2ccc(-c3cccc4c(=O)cc(N5CCOCC5)oc34)c3sc4ccccc4c23)CC1	–	–	8.22	2.2	7.7
CN1CCCN(C(=O)COc2ccc(-c3cccc4c(=O)cc(N5CCOCC5)oc34)c3sc4ccccc4c23)CC1	–	–	7.36	1.1	2
O=C(CCNCc1ccncc1)Nc1ccc(-c2cccc3c(=O)cc(N4CCOCC4)oc23)c2sc3ccccc3c12	–	–	7.92	1.1	2.6
C[C@@H]1CN(CCC(=O)Nc2ccc(-c3cccc4c(=O)cc(N5CCOCC5)oc34)c3sc4ccccc4c23)C[C@H](C)O1	–	–	8.05	2.4	9.3
CN1CCN(CCC(=O)Nc2ccc(-c3cccc4c(=O)cc(N5CCOCC5)oc34)c3sc4ccccc4c23)CC1	–	–	7.55	1	6.6
O=C(CNCCN1CCOCC1)Nc1ccc(-c2cccc3c(=O)cc(N4CCOCC4)oc23)c2sc3ccccc3c12	–	–	7.92	1.4	4.7
O=C(CCN1CCNCC1)Nc1ccc(-c2cccc3c(=O)cc(N4CCOCC4)oc23)c2sc3ccccc3c12	–	–	7.43	1	1.5
CN1CCCN(CCC(=O)Nc2ccc(-c3cccc4c(=O)cc(N5CCOCC5)oc34)c3sc4ccccc4c23)CC1	–	–	7.39	1.1	2.6
O=c1cc(N2CCOCC2)oc2c(-c3ccc(OCCNc4cccnc4)c4c3sc3ccccc34)cccc12	–	–	8.70	0.9	1
CC(=O)N1CCN(CCC(=O)Nc2ccc(-c3cccc4c(=O)cc(N5CCOCC5)oc34)c3sc4ccccc4c23)CC1	–	–	7.64	0.9	1.4
O=C(CCNCCN1CCNC1=O)Nc1ccc(-c2cccc3c(=O)cc(N4CCOCC4)oc23)c2sc3ccccc3c12	–	–	8.22	1.1	0.9
CC(C)N1CCN(CC(=O)Nc2ccc(-c3cccc4c(=O)cc(N5CCOCC5)oc34)c3sc4ccccc4c23)CC1	–	–	8.05	1.7	12.9
O=C(CCN1CCCN(CCO)CC1)Nc1ccc(-c2cccc3c(=O)cc(N4CCOCC4)oc23)c2sc3ccccc3c12	–	–	7.38	1.2	1.1
COC(=O)[C@H](CO)NCCOc1ccc(-c2cccc3c(=O)cc(N4CCOCC4)oc23)c2sc3ccccc3c12	–	–	8.70	2.9	10.5
O=C(CNCCCN1CCOCC1)Nc1ccc(-c2cccc3c(=O)cc(N4CCOCC4)oc23)c2sc3ccccc3c12	–	–	7.89	2	7.4
CN(C)CCN(C)C(=O)COc1ccc(-c2cccc3c(=O)cc(N4CCOCC4)oc23)c2sc3ccccc3c12	–	–	7.28	1.4	2.1
CN1CCCC1CCNCC(=O)Nc1ccc(-c2cccc3c(=O)cc(N4CCOCC4)oc23)c2sc3ccccc3c12 (stereo not given)	–	–	7.37	1.1	2.4
